From ChEMBL document CHEMBL1795212, “Synthesis and in vitro antimalarial activity of tetraoxane-amine/amide conjugates” (Eur J Med Chem, 2011)

What was measured:
[1] = Selectivity index, IC50 for african green monkey Vero cells to IC50 for Plasmodium falciparum D6; assay type: functional
In short: (§1)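 Selectivity index is the cytotoxicity IC50 in Vero cells divided by the antimalarial IC50 against the stated P. falciparum clone (D6 or W2).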

Plasmodium falciparum [2] = test: Antimalarial activity against Plasmodium falciparum D6 assessed as plasmodial LDH activity after 72 hrs; assay type: functional, organism-based
In short: (§2)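 P. falciparum D6 (chloroquine-sensitive) and W2 (chloroquine-resistant) clones screened in vitro alongside Vero cytotoxicity, up to a highest concentration of 12.5; IC50 determined.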

Plasmodium falciparum [3] = test: Antimalarial activity against Plasmodium falciparum W2 assessed as plasmodial LDH activity after 72 hrs; assay type: functional, organism-based; in short: as §2
[4] = Selectivity index, IC50 for african green monkey Vero cells to IC50 for Plasmodium falciparum W2; assay type: functional; in short: as §1
Vero = test: Cytotoxicity against african green monkey Vero cells at 12.5 uM; assay type: cell-based; conditions: chlorocebus sabaeus
In short: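 Mammalian kidney Vero cells screened in vitro for cytotoxicity, in parallel with the antimalarial screen, up to a highest concentration of 12.5.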

[5] = Plasmodium falciparum, D6, 72 h, read-out: IC50
[6] = Plasmodium falciparum, W2, 72 h, read-out: IC50

Structure (SMILES)	Ratio IC50 [1]	IC50 (Plasmodium falciparum [2]; [5])	IC50 (Plasmodium falciparum [3]; [6])	Ratio IC50 [4]	Activity (Vero)	IC50 (Plasmodium falciparum [2])	IC50 (Plasmodium falciparum [3])
C[C@@H]1CC[C@H]2[C@@H](C)C(=O)O[C@@H]3O[C@@]4(C)CC[C@@H]1[C@]32OO4 [ARTEMISININ]	>500	0.03 µM	0.025 µM	>670	Non-toxic	–	–
CCc1ccc(C2OOC(c3ccc(C(=O)NCCCCCCO)cc3)OO2)cc1 (stereo not given)	>3.4	3.36 µM	4.81 µM	>2.4	Non-toxic	–	–
Cc1ccc(NCc2ccc(C3OOC(c4ccc(C)cc4)OO3)cc2)cc1 (stereo not given)	–	–	–	–	Non-toxic	Not Active	Not Active
Cc1ccc(C2OOC(c3ccc(CNc4ccccc4)cc3)OO2)cc1 (stereo not given)	>7.1	1.84 µM	1.59 µM	>8.2	Non-toxic	–	–
CCN(CC)CCCC(C)Nc1ccnc2cc(Cl)ccc12 (stereo not given) [CHLOROQUINE]	–	–	–	–	Non-toxic	–	–
Cc1ccc(C2OOC(c3ccc(CNc4cccc(F)c4)cc3)OO2)cc1 (stereo not given)	>5.1	2.46 µM	1.83 µM	>6.8	Non-toxic	–	–
CCc1ccc(C2OOC(c3ccc(C=O)cc3)OO2)cc1 (stereo not given)	>1.4	10.9 µM	5.99 µM	>2.6	Non-toxic	–	–
CC(C)c1ccc(C2OOC(c3ccc(C=O)cc3)OO2)cc1 (stereo not given)	>2.2	6.99 µM	3.11 µM	>4.9	Non-toxic	–	–
Cc1ccc(C2OOC(c3ccc(CNc4ccc(N)cc4)cc3)OO2)cc1 (stereo not given)	>2.4	5.28 µM	7.39 µM	>1.7	Non-toxic	–	–
Cc1ccc(C2OOC(c3ccc(CNc4ccc(Cl)cc4)cc3)OO2)cc1 (stereo not given)	>6.8	1.79 µM	1.7 µM	>7	Non-toxic	–	–
Cc1ccc(C2OOC(c3ccc(/C=N\c4ccc(Br)cc4)cc3)OO2)cc1 (stereo not given)	>1.4	7.95 µM	4.09 µM	>2.6	Non-toxic	–	–
Cc1ccc(C2OOC(c3ccc(CNc4ccc(O)cc4)cc3)OO2)cc1 (stereo not given)	>1.8	6.32 µM	7.11 µM	>1.8	Non-toxic	–	–
Cc1ccccc1C1OOC(c2ccc(CO)cc2)OO1 (stereo not given)	>7.7	2.15 µM	1.9 µM	>8.7	Non-toxic	–	–
Cc1ccc(C2OOC(c3ccc(CNc4ccccc4S)cc3)OO2)cc1 (stereo not given)	>5.5	2.19 µM	1.59 µM	>7.6	Non-toxic	–	–
CCCc1ccc(NCc2ccc(C3OOC(c4ccc(C)cc4)OO3)cc2)cc1 (stereo not given)	>2.3	5.67 µM	4.19 µM	>2.8	Non-toxic	–	–
CCc1ccc(C2OOC(c3ccc(C(=O)NCCCNc4ccnc5cc(Cl)ccc45)cc3)OO2)cc1 (stereo not given)	>8.2	1.08 µM	2.43 µM	>3.7	Non-toxic	–	–
COc1ccc(NCc2ccc(C3OOC(c4ccc(C)cc4)OO3)cc2)cc1 (stereo not given)	>1.5	8.13 µM	10.2 µM	>1.2	Non-toxic	–	–
Cc1ccc(C2OOC(c3ccc(CNc4ccccc4C)cc3)OO2)cc1 (stereo not given)	–	–	–	–	Non-toxic	Not Active	Not Active
Cc1ccc(C2OOC(c3ccc(CNc4ccccc4Cl)cc3)OO2)cc1 (stereo not given)	>4.8	2.51 µM	2.76 µM	>4.3	Non-toxic	–	–
Cc1ccc(C2OOC(c3ccc(/C=N\c4ccccc4S)cc3)OO2)cc1 (stereo not given)	>1.8	6.86 µM	5.08 µM	>2.4	Non-toxic	–	–
O=Cc1ccc(C2OOC(c3ccccc3)OO2)cc1 (stereo not given)	>1.3	13.2 µM	> 17.5 µM	>1	Non-toxic	–	–
Cc1ccc(C2OOC(c3ccc(C=O)cc3)OO2)cc1 (stereo not given)	–	–	–	–	Non-toxic	Not Active	Not Active
Cc1ccc(C2OOC(c3ccc(/C=N\N)cc3)OO2)cc1 (stereo not given)	>9	2.59 µM	1.26 µM	>9	Non-toxic	–	–
Cc1ccc(C2OOC(c3ccc(/C=N\CCO)cc3)OO2)cc1 (stereo not given)	>5.1	2.82 µM	2.37 µM	>6.1	Non-toxic	–	–
Cc1ccc(C2OOC(c3ccc(C(=O)N4CCN(c5ccccc5)CC4)cc3)OO2)cc1 (stereo not given)	>2.6	4.03 µM	7.16 µM	>1.5	Non-toxic	–	–

Structure (SMILES)	Ratio IC50 [1]	IC50 (Plasmodium falciparum [2]; [5])	IC50 (Plasmodium falciparum [3]; [6])	Ratio IC50 [4]	Activity (Vero)	IC50 (Plasmodium falciparum [2])	IC50 (Plasmodium falciparum [3])
Cc1ccc(C2OOC(c3ccc(/C=N/C4CCCCC4)cc3)OO2)cc1 (stereo not given)	>6.8	1.9 µM	1.85 µM	>7	Non-toxic	–	–
Cc1ccc(C2OOC(c3ccc(CNc4c(C)cccc4C)cc3)OO2)cc1 (stereo not given)	>8.2	1.48 µM	1.45 µM	>8.4	Non-toxic	–	–
CCCCNC(=O)c1ccc(C2OOC(c3ccc(C)cc3)OO2)cc1 (stereo not given)	–	–	–	–	Non-toxic	Not Active	Not Active
Cc1cccc(C2OOC(c3ccc(C=O)cc3)OO2)c1 (stereo not given)	–	–	–	–	Non-toxic	Not Active	Not Active
Cc1ccc(C2OOC(c3ccc(CNc4cc(Cl)c(Cl)cc4Cl)cc3)OO2)cc1 (stereo not given)	>1.2	8.57 µM	6.42 µM	>1.6	Non-toxic	–	–
Cc1ccc(C2OOC(c3ccc(CN(C)c4ccccc4)cc3)OO2)cc1 (stereo not given)	>8.4	1.51 µM	2.11 µM	>6	Non-toxic	–	–
Cc1ccc(C2OOC(c3ccc(CNc4cccc5ccccc45)cc3)OO2)cc1 (stereo not given)	–	–	–	–	Non-toxic	Not Active	Not Active
Cc1ccccc1C1OOC(c2ccc(C=O)cc2)OO1 (stereo not given)	–	–	–	–	Non-toxic	Not Active	Not Active
Cc1ccc(C2OOC(c3ccc(/C=N\c4ccc(Cl)cc4)cc3)OO2)cc1 (stereo not given)	>8.2	1.46 µM	1.46 µM	>8.2	Non-toxic	–	–
COc1cc(NCc2ccc(C3OOC(c4ccc(C)cc4)OO3)cc2)cc(OC)c1 (stereo not given)	>1.8	6.37 µM	9.2 µM	>1.2	Non-toxic	–	–
Cc1ccc(C2OOC(c3ccc(/C=N\c4ccccc4)cc3)OO2)cc1 (stereo not given)	>1.7	7.74 µM	5.53 µM	>2.4	Non-toxic	–	–
Cc1ccc(C2OOC(c3ccc(CNc4cccc(O)c4)cc3)OO2)cc1 (stereo not given)	>3.7	3.42 µM	3.95 µM	>3.2	Non-toxic	–	–
CC(C)c1ccc(C2OOC(c3ccc(CO)cc3)OO2)cc1 (stereo not given)	>7.4	2.02 µM	1.89 µM	>7.9	Non-toxic	–	–
Cc1ccc(C2OOC(c3ccc(C(=O)O)cc3)OO2)cc1 (stereo not given)	>1.5	10.6 µM	9.26 µM	>1.7	Non-toxic	–	–
CCCCCNC(=O)c1ccc(C2OOC(c3ccc(CC)cc3)OO2)cc1 (stereo not given)	–	–	–	–	Non-toxic	Not Active	Not Active
Cc1ccc(C2OOC(c3ccc(/C=N/CCc4ccccc4)cc3)OO2)cc1 (stereo not given)	>7.9	1.54 µM	1.49 µM	>8.2	Non-toxic	–	–
Cc1ccc(C2OOC(c3ccc(CNc4ccc(C(C)C)cc4)cc3)OO2)cc1 (stereo not given)	>4.9	2.39 µM	3.2 µM	>3.7	Non-toxic	–	–
Cc1ccc(C2OOC(c3ccc(CO)cc3)OO2)cc1 (stereo not given)	>9	1.83 µM	2.42 µM	>6.8	Non-toxic	–	–
CCCNC(=O)c1ccc(C2OOC(c3ccc(C)cc3)OO2)cc1 (stereo not given)	>3.4	8.73 µM	13.9 µM	>1	Non-toxic	–	–
Cc1ccc(C2OOC(c3ccc(CNc4cccc(Cl)c4)cc3)OO2)cc1 (stereo not given)	–	–	–	–	Non-toxic	Not Active	Not Active
Cc1ccc(C2OOC(c3ccc(C(=O)NCCO)cc3)OO2)cc1 (stereo not given)	–	–	–	–	Non-toxic	Not Active	Not Active
Cc1ccc(C2OOC(c3ccc(C(=O)NCCCCCCO)cc3)OO2)cc1 (stereo not given)	–	–	–	–	Non-toxic	Not Active	Not Active
CCc1ccc(C2OOC(c3ccc(C(=O)O)cc3)OO2)cc1 (stereo not given)	–	–	–	–	Non-toxic	Not Active	Not Active
Cc1ccc(C2OOC(c3ccc(C(=O)NCCCO)cc3)OO2)cc1 (stereo not given)	–	–	–	–	Non-toxic	Not Active	Not Active
